CHO parental Ca – counter-screen: ATP calcium response change in parental CHO cells; 0.63% of 330,000 active; parental CHO-K1, ATP-induced calcium, Fluo-8 fluorescence; inhibition, % at 5.6 µM;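 active = inhibition above that plate's mean sample inhibition plus 3 SD, cut at about 26% in these data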
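Test system: parental CHO cells; detection: calcium-sensitive Fluo-8 fluorescence; evaluation: percent inhibition of calcium signal; also added: ATP as calcium-mobilizing challenge; repeats: one well per compound; control set: ATP-challenged DMSO wells low, unchallenged DMSO wells high; compound: single nominal dose of 5.6 µM per compound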
TAAR1 antagonist – antagonists of human TAAR1; Q96RJ0; CHO RD-HGA16 TAAR1, Fluo-8 calcium fluorescence, antagonist; inhibition, % at 3 µM; 1.5% of 360,000 active; AID 624466;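 active = inhibition above a per-plate cutoff, the mean inhibition of test compounds on that plate plus 3 SD, cut at about 49% in these data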
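test system = CHO RD-HGA16 cells bearing hTAAR1 | replication = singlicate | controls = DMSO-only wells and EC80 β-PEA-stimulated wells | reagent = EC80 β-phenethylamine stimulus | read-out basis = percent inhibition of PEA-evoked calcium signal, max/basal emission ratio | schedule = seeding 17-24 h prior, 75-min 37 °C, 30-min RT dye loading | signal = kinetic Fluo-8 calcium fluorescence measurement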
GPR7 antagonist – antagonists of human GPR7 (neuropeptides B/W receptor 1). inhibition, % at 4.4 µM. AID 1861. P48145. GPR7-expressing cells, fluorescence antagonist assay. 1.1% of 290,000 active; in the data active = inhibition above about 16%, passing the limit was not always enough;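 note: cells stimulated with the agonist NPW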
OX1R antag-1 – antagonists of human orexin 1 receptor; O43613; CHO/OX1R cells, Fluo-8 calcium fluorescence, orexin A; inhibition, % at 5 µM; 0.43% of 330,000 active; AID 434989;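 active = inhibition above its plate's threshold, mean inhibition of all tested compounds on the plate plus 3 SD, cut at about 37% in these data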
Target sequence (O43613 whole entry, looked up): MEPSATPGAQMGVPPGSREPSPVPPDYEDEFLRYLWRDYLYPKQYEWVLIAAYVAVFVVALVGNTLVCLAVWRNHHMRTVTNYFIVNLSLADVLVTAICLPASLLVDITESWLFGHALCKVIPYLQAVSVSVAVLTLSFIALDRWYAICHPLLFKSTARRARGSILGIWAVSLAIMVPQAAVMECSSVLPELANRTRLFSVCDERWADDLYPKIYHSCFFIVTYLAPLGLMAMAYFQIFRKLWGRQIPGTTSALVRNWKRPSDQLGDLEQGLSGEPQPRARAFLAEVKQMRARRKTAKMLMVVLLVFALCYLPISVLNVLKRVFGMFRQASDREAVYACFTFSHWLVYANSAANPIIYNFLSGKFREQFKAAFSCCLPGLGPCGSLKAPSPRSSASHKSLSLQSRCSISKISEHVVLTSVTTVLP
OX1R antag-2 – blocks the human orexin 1 receptor. 1.8% of 330,000 active. O43613. inhibition, % at 6.6 µM. OX1R-expressing cells, FRET antagonist read-out; in the data active = inhibition mostly above about 38%, no sharp cut-off; inactive = mostly below about 40%
TAAR1 agonist – agonists of human TAAR1; 0.99% of 360,000 active; AID 624467; activation, % at 3 µM; CHO RD-HGA16 TAAR1, Fluo-8 calcium fluorescence; vehicle wells 0%, saturating PEA agonist 100%;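 active = activation above the mean activation of all test compounds in the run plus 3 SD, cut at about 38% in these data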
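Signal – calcium-sensitive Fluo-8 signal, excitation 470-495, emission 515-575 nm · System – RD-HGA16 (CHO) cells co-expressing Gα16 and hTAAR1 · Incubation – 17-24 h seeding, 75 min 37 °C dye, 30 min RT · Compound dosing – 3 µM single concentration · Repeats – no replicates (n 1)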
Numbers stand for hits; . = inactive; / = no result shown. The list is not random: actives were taken first. Their share in the collection is about 4.5%.

SMILES	CHO parental Ca	TAAR1 antagonist	GPR7 antagonist	OX1R antag-1	OX1R antag-2	TAAR1 agonist
CCOC(=O)N1CCN(C(=O)CSCC(=O)Nc2nc(-c3ccc(OC)cc3)cs2)CC1	.	.	.	.	.	.
COC(=O)CSc1nc(-c2cccs2)ccc1C#N	.	.	.	.	68	.
C=CCNc1nc(-c2cccc(OC)c2O)nc2ccccc12	.	.	.	.	47.3	.
O=C(C1CCCN(S(=O)(=O)c2cccc3nonc23)C1)N1CCN(c2cccc(Cl)c2)CC1 (centres undefined)	.	49	.	.	.	.
CCOC(=O)c1cnc(-n2[nH]c(C)c(Cc3ccccc3)c2=O)[nH]c1=O	.	.	17	.	.	.
Cc1cc(=O)oc2cc(OCC(=O)N3CCN(C(=O)C4COc5ccccc5O4)CC3)ccc12 (centres undefined)	.	.	.	.	.	.
Cc1ccc(NC(=O)COC(=O)Cn2cnc3ccccc32)c([N+](=O)[O-])c1	38.3	.	.	.	74.3	.
CC(C)[C@H](NC(=O)C1CC1)C(=O)N1CCC[C@H]1C(=O)NCc1ccccc1	/	.	/	/	/	.
COc1ccc(CSc2nc3ccccc3c(=O)[nH]2)cc1F	.	49.5	.	.	.	.
Nc1nnc(Sc2ccc(Cl)cc2[N+](=O)[O-])s1	.	.	.	.	.	.
CCC(C)(C)NC(=O)C(c1cccc(OC)c1OC)N(CCOC)C(=O)CCC(=O)Nc1cc(C)on1 (centres undefined)	.	.	.	.	.	.
CC(C)N(Cc1nc(-c2ccc(Cl)cc2)no1)C(=O)C(c1ccccc1)c1ccccc1	.	.	.	.	.	.
C=CCc1cccc(CNc2cnc3ccccc3c2)c1O	72	.	.	.	.	.
CCCCCCCNC(=O)C1CC(=O)N(C)C(=Nc2ccc(OC)cc2)S1 (centres undefined)	.	.	.	.	.	.
COc1cc(CN2C[C@@H](CO)O[C@@H](n3cnc4c(Nc5ccccc5)ncnc43)C2)cc(OC)c1OC	/	60	/	/	/	.
Cc1ccc(C)c(S(=O)(=O)N2CCCC2CNC(=O)C(=O)NC2CC2)c1 (centres undefined)	.	.	/	.	.	.
COc1ccc(-c2cc(C(F)(F)F)n3nc(C(=O)N(C)Cc4ccccc4)cc3n2)cc1OC	.	.	.	.	.	.
Cc1ccc(-c2csc(NCCn3c(-c4ccncc4)nc4ccccc43)n2)cc1	.	.	.	.	60.0	.
CNC(C)C#Cc1ccc2oc3cccc(OC)c3c(=O)c2c1 (centres undefined)	.	.	.	.	47.8	.
CCOC(=O)c1cc(-c2ccc(C#N)cc2)nc2c1c(C)nn2CCC#N	.	.	.	.	.	.
OCCNc1nc(NCc2ccccc2)c2ccccc2n1	.	.	.	.	.	.
CCCCCCCC/C=C\CCCCCCCC(=O)O	.	.	/	.	.	.
Cc1cc(C)c(N(C(=O)CN2C(=O)c3ccccc3S2(=O)=O)C(C(=O)NCC2CCCO2)c2ccc(F)cc2)c(C)c1 (centres undefined)	.	52	.	.	.	.
CCOc1ccc(OCCCC(=O)Nc2cc(Cl)ccc2-n2cncn2)cc1	.	58	/	.	.	.
CCCCSCc1nc2ccccn2c1Br	.	.	.	.	.	.
SMILES	CHO parental Ca	TAAR1 antagonist	GPR7 antagonist	OX1R antag-1	OX1R antag-2	TAAR1 agonist
Cc1ccc(Cn2c(=N)c(C(=O)NCC3CCCO3)cc3c(=O)n4cccc(C)c4nc32)cc1 (centres undefined)	.	.	.	.	.	.
COC(=O)c1ccc(N)cc1O	.	.	.	.	.	.
Cc1ccc(C)c(S(=O)(=O)NCc2ccncc2)c1	.	.	.	.	.	.
CCOCCCn1c(=NC(C)=O)c(C(=O)OCC)cc2c(=O)n3ccccc3nc21	.	.	.	.	59	.
O=C1CS/C(=N/N=C/c2ccc(OS(=O)(=O)c3ccccc3)cc2)N1	.	.	.	.	70.5	.
O=C(N/N=C/c1ccc2ncccc2c1)c1cccc([N+](=O)[O-])c1	.	.	.	.	72	.
COC(=O)[C@]12CCCCC=C1N(Cc1cccc3ccccc13)C(=O)[C@H](CC(=O)N1CCSCC1)C2	/	53	/	/	/	.
CCOCCCn1c(=NC(C)=O)c(C#N)cc2c(=O)n3ccccc3nc21	.	.	.	.	40	.
O=C(Nc1ccccc1O)c1ccc2c(c1)C(=O)N(Cc1ccco1)C2=O	/	51	.	/	/	.
Cc1ccnn1CC(=O)N/N=C/c1ccc([N+](=O)[O-])s1	.	.	.	.	51.2	.
COc1ccc(NC(=O)C2CCCN(S(C)(=O)=O)C2)cc1Cl (centres undefined)	.	.	.	.	.	.
O=[N+]([O-])c1cccc(N/N=C/c2ccc(N3CCOCC3)cc2)c1	.	58	.	.	.	.
COc1ccc(Br)cc1CNC(=O)c1ccc2c(c1)N(C)CCS2	.	.	.	.	56.5	.
Cc1sc2ncnc(NCc3ccccc3)c2c1C	34.5	.	.	.	.	.
O=c1[nH][nH]c(=S)n1C1CCCCC1	.	/	.	.	.	/
CN(C)S(=O)(=O)Oc1ccsc1C(=O)Nc1cccc(Cl)c1Cl	46	.	.	.	.	.
CCOc1cc(C=O)cc(Cl)c1OCC(N)=O	.	.	.	.	.	.
COc1ccc(/C=N/NC(=O)CSCC(=O)Nc2ccccc2)cc1	.	.	.	.	.	.
Cc1cc(N/N=C/c2ccc(Cl)cc2)nc(NCc2ccccc2)n1	.	.	.	.	.	40
CN(CCO)S(=O)(=O)c1ccc2c(c1)C(=NN)c1cc(S(=O)(=O)N(C)CCO)ccc1-2	.	.	.	.	.	.
CCCCC(=O)Nc1ccnc(-c2cccnc2)n1	.	.	.	.	.	.
Cc1ccsc1/C=C/c1n[nH]c(=O)c(C#N)c1C	.	.	.	.	.	.
Cc1ccc([C@H]2N[C@]3(CCCN(Cc4ccccc4)C3=O)[C@H]3C(=O)N(C)C(=O)[C@@H]23)cc1	/	.	/	/	/	.
CCOc1cc(C)c(S(=O)(=O)Nc2ccc3cn[nH]c3c2)cc1C	48	/	.	.	.	/
O=c1oc2c3c4c(cc2c2c1CCC2)OCCN4CCC3	.	.	.	.	59	.
O=C(O)c1ccccc1Nc1ccc([N+](=O)[O-])c2nonc12	.	/	.	.	34	/
CCCNc1nc(Nc2ccc(C)c(Cl)c2)c2cnn(C)c2n1	.	.	.	.	.	.
